Activity calls are given as the source filed them. The rule behind the calls is not given here.

Here are results for three molecules from ChEMBL document CHEMBL2375282, “Spirohexenolide A targets human macrophage migration inhibitory factor (hMIF)” (J Nat Prod, 2013).

Data set [1] relates to HCT-116. Put plainly: Growth inhibition of human HCT116 cells. The data set is classed as functional. The essentials: (§1)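 HCT-116 cells grown in McCoy's 5A with 10% heat-inactivated FCS and penicillin/streptomycin at 37 °C, 5% CO2. Conventional MTT assay, run in triplicate at 5 or 6 concentrations spanning 0 to 0.035 mg/mL. Repeated until deviation fell within 5%.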
The nature of data set [2]: Cytotoxicity against human NCI60 cells by MTT assay. The class given is functional. For orientation: Tetrazolium assays rely on reduction of a dye to a coloured formazan, in cell work by metabolically active cells.
Data set [3] relates to HCT-116. Put plainly: Cytotoxicity against human HCT116 cells by MTT assay. The data set is classed as functional, cell-based. The essentials: as §1
The target in data set [4] is T1, Macrophage migration inhibitory factor (Homo sapiens, UniProt P14174).
T1 sequence (P14174 whole entry): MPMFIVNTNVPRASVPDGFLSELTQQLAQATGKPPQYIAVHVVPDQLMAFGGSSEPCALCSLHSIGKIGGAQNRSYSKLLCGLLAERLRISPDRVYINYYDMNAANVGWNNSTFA
Description: Binding affinity to human recombinant MIF expressed in Escherichia coli BL21(DE3) by isothermal titration calorimetric assay. Summed up:
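Recombinant hMIF from E. coli BL-21(DE3) (pET-11b), purified by SP/Q flow-through, dialyzed in 50 mM potassium phosphate pH 7.4. ITC at 30 °C: 1.25 mM hMIF titrated from syringe into 1.5 mL of 0.5 mM ligand in the same buffer with 2% DMSO. Buffer-only titration used as control. Kd fitted with a sigmoid function over multiple analyses.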

For data set [5], the target named is T2, Macrophage migration inhibitory factor (Homo sapiens) (UniProt P14174).
T2 sequence (whole entry): T1 sequence (P14174 whole entry)
Put plainly: Inhibition of human recombinant MIF tautomerase activity expressed in Escherichia coli BL21(DE3) at 100 uM in presence of dopachrome. Summed up: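 Dopachrome made from 0.24 mM DOPA plus 0.48 mM NaIO4 in 25 mM potassium phosphate pH 7.2, 5 min at rt. Added 1:1 to wells holding 10 μM purified recombinant hMIF premixed with 100 μM compound. Kinetics followed immediately at 485 nm. Controls: buffer, compound alone, hMIF alone.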

Data set [6] has as its target T2, Macrophage migration inhibitory factor (Homo sapiens). Put plainly: Inhibition of human recombinant Alexa 488-labeled MIF expressed in Escherichia coli BL21(DE3) assessed as inhibition of uptake into human HCT116 cells at 30 uM after 2 hrs by inverted confocal microscopic analysis. Conditions: HCT-116. Summed up: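 Recombinant hMIF labeled with Alexa Fluor 488 (~0.3 dye per protein) in NaHCO3 pH 8.3. HCT-116 cells given 1.5 μM Alexa-hMIF premixed with 30 μM compound for 2 h at 37 °C, then washed and fixed with formaldehyde/glutaraldehyde. Two-color confocal imaging: 375 nm excitation with 448 nm emission, and 488 nm excitation with 524 nm emission.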

Data set [7] has the same target. Description: Inhibition of human MIF-mediated AKT phosphorylation expressed in mouse NIH/3T3 cells after 30 mins by Western blotting analysis. The class given is cell-based. The following applies: NIH3T3. Summed up: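 NIH/3T3 cells grown 24 h in DMEM with 10% FCS in 12-well plates, then serum-starved 24 h. Treated 30 min with hMIF (1 μg) plus DMSO or plus compound (0.1 μg) in 100 μL medium. Lysates blotted for p-Akt Ser473, total Akt and GAPDH. p-Akt/Akt ratio normalized to GAPDH, with untreated cells set to 1. Three independent experiments.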
(Immunoblotting shows a protein as a band on a membrane.)

In data set [8] the test system is HCT-116. Description: Cytotoxicity against human HCT116 cells assessed as compaction of chromatin at 10 uM after 24 hrs by inverted confocal microscopic analysis. The data set is classed as cell-based. The following applies: hct-116, 24 h. Summed up: (§2)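 Live HCT116 cells in McCoy's 5A with 10% FCS, 37 °C, 5% CO2. Compound added as 10× stock in media, final DMSO under 0.5%. Time-lapse imaging over 24 h at 10–15 min intervals, then spinning-disk confocal at selected times (1, 6, 24 h) with IAF tag excitation 360 nm and emission 470 nm. Lysosomes counterstained with LysoTracker Red after fixation in formaldehyde/glutaraldehyde.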

The target of data set [9] is T2, Macrophage migration inhibitory factor (Homo sapiens). Description: Binding affinity to MIF in human HCT116 whole cell lysates by Western blotting analysis. The following applies: HCT-116. Summed up:
(§3)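 Affinity capture with immunoaffinity-fluorescent (IAF)-tagged probe. Live-cell route: HCT116 cells incubated 4 h at 37 °C with 15 μg probe in 15 mL media, then lysed (D-PBS, 5 mM EDTA, 1% NP-40, protease inhibitors). Whole-lysate route: probe added after lysis. Lysate immunoprecipitated on anti-IAF mAb resin 4 h at 4 °C. Elution with 0.1 M glycine-HCl pH 2.5, then NuPAGE and blotting with anti-hMIF mAb.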

A short description of data set [10]: Drug uptake in human HCT116 cell cytoplasm at 10 uM after 1 hr by inverted confocal microscopic analysis. The class given is ADME, cell-based. The following applies: hct-116, 1 h. Summed up: as §2
Data set [11] deals with HCT-116. Description: Cellular uptake in human HCT116 cells assessed as increase in blue fluorescence at 10 uM after 1 hr by inverted confocal microscopic analysis. The data set is classed as ADME, cell-based. The following applies: hct-116, 1 h. The essentials: as §2
Data set [12] has as its target T2, Macrophage migration inhibitory factor (Homo sapiens). Put plainly: Binding affinity to human recombinant MIF expressed in Escherichia coli BL21(DE3) lysates by Western blotting analysis. The essentials:
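E. coli BL21(DE3) lysate expressing recombinant hMIF (pET-11b, 0.4 mM IPTG, 4 h), 1–2 mg net protein. Immunoprecipitated with 1 μg IAF-tagged probe on anti-IAF mAb resin, 4 h at 4 °C. Glycine-HCl pH 2.5 elution. Blot probed with mouse anti-hMIF monoclonal and AP-conjugated secondary, BCIP/NBT development.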

A short description of data set [13]: Drug uptake in human HCT116 cell membrane at 10 uM after 1 hr by inverted confocal microscopic analysis. The class given is ADME, cell-based. The following applies: hct-116, 1 h. The essentials: as §2
The nature of data set [14]: Cellular uptake in human HCT116 cells assessed as lysosomal localization at 10 uM after 6 to 12 hrs by inverted confocal microscopic analysis. Conditions: hct-116, 10 µM. The class given is ADME, cell-based, Lysosome. Summed up: as §2
Data set [15] concerns the target T2, Macrophage migration inhibitory factor (Homo sapiens). Put plainly: Binding affinity to MIF in human HCT116 live cell lysates by Western blotting analysis. The following applies: HCT-116. Summed up:
as §3

Data set [16] relates to HCT-116. Description: Cytotoxicity against human HCT116 cells assessed as membrane blebbing at 10 uM after 24 hrs by inverted confocal microscopic analysis. The class given is cell-based. Conditions: hct-116, 24 h. Summed up:
as §2

[17] abbreviates: read-out: LC50 (the source's name).

For `CC1=C[C@]2(C)/C=C(C)/C=C/C[C@@H](O)/C=C3C=C/C(=C4\C(=O)O[C@]2(C[C@@H]1C)C4=O)OC/3`, the GI50 (in general, the concentration giving 50% growth inhibition) amounted to 0.79 µM with HCT-116 [1] and 2.16 µM in [2]. Moreover, the TGI (in general, the concentration at which net growth stops) with HCT-116 [1] came to 5.01 µM; in data set [2], 8.81 µM. Further, the CC50 in the data set with HCT-116 [1] (setting [17]) stood at 100 µM; in data set [2] (setting [17]), 33.2 µM. Also, in the data set with HCT-116 [3], the IC50 (in general, the point on the concentration scale where inhibition reaches its midpoint) was determined as 36 µM. For the same molecule, in [4], the Kd (commonly the equilibrium constant for the complex coming apart) stood at 35.9 µM. Also, the inhibition entry in [5] was “inactive”. Further, the inhibition entry in data set [6] and in [7] was “Active” in each case.
On to `CC1=C[C@]2(C)/C=C(C)/C=C/C[C@@H](OC(=O)CCC(=O)NCCCCCCNC(=O)Cc3cc(=O)oc4cc(N(C)C)ccc34)/C=C3C=C/C(=C4\C(=O)O[C@]2(C[C@@H]1C)C4=O)OC/3`, for which the Activity result in the data set with HCT-116 [8] and in the data set on HCT-116 [16] was “Toxic” throughout. Further, the result in [9], in data set [12] and in data set [15] was Active. Moreover, the Drug uptake entry (in [10]; in the data set with HCT-116 [11]; in data set [13]; in [14]) was “Active” each time. For the same molecule, in the data set with HCT-116 [3], the IC50 is 6 µM. Further, in data set [5], the inhibition result was “inactive”.
In turn, `CC1=C[C@]2(C)/C=C(C)/C=C/C[C@@H](OC(=O)CCn3cc(CNC(=O)Cc4cc(=O)oc5cc(N(C)C)ccc45)nn3)/C=C3C=C/C(=C4\C(=O)O[C@]2(C[C@@H]1C)C4=O)OC/3` displayed a half-maximal inhibitory concentration (IC50) in the data set with HCT-116 [3] of 21.2 µM.
